Data from ChEMBL document CHEMBL3525945, “Metabolic switching of BILR 355 in the presence of ritonavir. II. Uncovering novel contributions by gut bacteria and aldehyde oxidase” (Drug Metab Dispos, 2012).

Key:
Cytochrome P450 3A4 = Cytochrome P450 3A4 (Homo sapiens, UniProt P08684); experiment: Activity at recombinant CYP3A4 (unknown origin) expressed in baculovirus-infected insect cells assessed as enzyme-mediated drug depletion by measuring compound level at 10 uM after 4 mins by LC-MS/MS analysis in presence of NADPH; type: ADME
Summary of the method: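 rCYP3A4 (5 pmol/mL) incubated with BILR 402 at 1 or 10 μM in 0.1 M potassium phosphate/5 mM MgCl2, pH 7.4, with NADPH at 37 °C. Remaining BILR 402 and BILR 355 formed were read at 4 min by LC-MS/MS against a labelled internal standard.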

Cytochrome P450 2B6 = biological target: T1, Cytochrome P450 2B6 (Homo sapiens, UniProt P20813); experiment: Activity at recombinant CYP2B6 (unknown origin) expressed in baculovirus-infected insect cells assessed as enzyme-mediated drug depletion at 1 to 10 uM by LC-MS/MS analysis in presence of NADPH; type: ADME
T1 sequence (P20813 whole entry): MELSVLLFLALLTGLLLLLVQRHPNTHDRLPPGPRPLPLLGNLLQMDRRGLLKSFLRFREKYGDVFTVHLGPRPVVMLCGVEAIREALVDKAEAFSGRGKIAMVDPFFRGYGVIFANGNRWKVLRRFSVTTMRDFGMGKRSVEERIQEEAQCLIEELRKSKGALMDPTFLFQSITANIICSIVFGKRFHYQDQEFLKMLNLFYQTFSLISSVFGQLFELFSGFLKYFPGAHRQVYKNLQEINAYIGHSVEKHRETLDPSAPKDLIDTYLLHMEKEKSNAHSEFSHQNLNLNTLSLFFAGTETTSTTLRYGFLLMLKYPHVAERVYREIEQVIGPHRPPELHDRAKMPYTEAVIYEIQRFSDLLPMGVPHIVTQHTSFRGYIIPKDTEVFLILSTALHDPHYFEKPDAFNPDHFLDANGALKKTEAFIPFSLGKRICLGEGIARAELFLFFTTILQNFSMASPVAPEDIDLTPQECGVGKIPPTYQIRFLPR
Summary of the method: (§1)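 BILR 402 (1 or 10 μM) with baculovirus/insect-cell recombinant CYPs, levels scaled to average liver content (1A2 2, 2A6 1, 2B6 0.1, 2C9 1.5, 2C19 1.5, 2D6 0.3, 3A4 5 pmol/mL). Buffer 0.1 M potassium phosphate, 5 mM MgCl2, pH 7.4; 2.5 mM NADPH; 37 °C. Non-transfected insect microsomes served as controls. Aliquots taken 0.5–30 min and acetonitrile-quenched; depletion measured by LC-MS/MS with isotope-labelled internal standard.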

Liver cytosol = experiment: Drug metabolism in human liver cytosol assessed as BILR516-18O and BILR516-16O metabolite formation at 5 uM after 60 mins by 18O incorporation based LC-MS/MS analysis; type: ADME, tissue-based; details: 1 h
Summary of the method: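 BILR 402 (5 μM final) was incubated with human liver cytosol in 0.05 M potassium phosphate buffer made with 100% H2^16O or H2^16O/H2^18O 82:18 (v/v), at 37 °C without NADPH. […] The M+2 isotope contribution was subtracted before calculating peak-area ratios; n=2.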

Cytochrome P450 2A6 = biological target: T2, Cytochrome P450 2A6 (Homo sapiens, UniProt P11509); experiment: Activity at recombinant CYP2A6 (unknown origin) expressed in baculovirus-infected insect cells assessed as enzyme-mediated drug depletion at 1 to 10 uM by LC-MS/MS analysis in presence of NADPH; type: ADME; summary of the method: as §1
T2 sequence (P11509 whole entry): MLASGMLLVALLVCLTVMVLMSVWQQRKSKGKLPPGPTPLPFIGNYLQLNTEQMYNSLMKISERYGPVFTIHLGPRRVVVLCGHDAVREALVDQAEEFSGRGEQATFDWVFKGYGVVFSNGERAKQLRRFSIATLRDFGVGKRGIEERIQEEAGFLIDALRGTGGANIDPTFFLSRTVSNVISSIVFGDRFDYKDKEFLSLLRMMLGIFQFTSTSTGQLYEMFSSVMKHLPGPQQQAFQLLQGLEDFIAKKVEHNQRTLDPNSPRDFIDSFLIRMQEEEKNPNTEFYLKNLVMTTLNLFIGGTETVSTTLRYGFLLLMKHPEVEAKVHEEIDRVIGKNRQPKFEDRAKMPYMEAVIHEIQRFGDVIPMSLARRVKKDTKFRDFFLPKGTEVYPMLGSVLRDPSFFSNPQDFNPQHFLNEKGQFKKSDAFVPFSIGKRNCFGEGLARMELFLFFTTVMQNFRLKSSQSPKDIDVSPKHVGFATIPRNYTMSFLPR

Cytochrome P450 3A4, sequence (P08684 whole entry): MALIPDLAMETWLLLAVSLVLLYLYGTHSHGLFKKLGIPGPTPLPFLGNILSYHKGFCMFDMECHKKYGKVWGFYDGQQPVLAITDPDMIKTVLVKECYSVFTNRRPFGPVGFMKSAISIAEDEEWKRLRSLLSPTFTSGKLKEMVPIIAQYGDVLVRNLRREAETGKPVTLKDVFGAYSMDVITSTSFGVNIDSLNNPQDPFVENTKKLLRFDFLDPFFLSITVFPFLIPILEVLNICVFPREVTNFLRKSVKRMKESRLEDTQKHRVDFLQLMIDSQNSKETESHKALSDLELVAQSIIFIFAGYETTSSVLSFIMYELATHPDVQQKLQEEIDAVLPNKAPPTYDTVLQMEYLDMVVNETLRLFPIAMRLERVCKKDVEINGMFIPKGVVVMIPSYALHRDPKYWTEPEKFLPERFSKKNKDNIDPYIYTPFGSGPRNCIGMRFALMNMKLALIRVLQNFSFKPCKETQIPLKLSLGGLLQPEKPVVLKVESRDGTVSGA

In the case of CCN1c2ncc(CCOc3ccnc4ccccc34)cc2C(=O)N(C)c2cccnc21, the Drug metabolism (Cytochrome P450 3A4) is reported as 5 µM, the Drug metabolism (Cytochrome P450 2B6) is reported as “metabolite_not_detected” and the Drug metabolism (Liver cytosol) is reported as “metabolite_detected”. The Drug metabolism (Cytochrome P450 2A6) was “metabolite_not_detected”.
